SENP8 block-1: SENP8 (human) protease inhibition; Q96LD8; recombinant SENP8, Nedd8 substrate fluorescence; inhibition, % at 20 µM; actives 0.64% (n = 360,000); AID 602440; in the data active = inhibition mostly above about 40%, no sharp cut-off; inactive = mostly below about 27%
SENP6 inh: blocks the human protease SENP6. actives 1.8% (n = 330,000). inhibition, % at 10 µM. Q9GZR1. AID 2599. Recombinant SENP6 catalytic domain, aminoluciferin luminescence;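 active = inhibition above about 50% at the single tested dose, limit read from the data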;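 also: plate controls were DMSO wells with enzyme for no effect and DMSO wells lacking enzyme for full effect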
SENP1 inh: blocks the human SENP1 SUMO protease catalytic domain. inhibition, % at 10 µM. Q9P0U3. actives 0.21% (n = 360,000). recombinant SENP1 catalytic domain, CyPet-SUMO1-YPet FRET cleavage. AID 624204;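 active = inhibition at least 30% at 10 µM, raw YFP signal under a set limit, fluorescence ratio 0.5 to 1.5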;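 also: 0% = enzyme with DMSO and 100% = no enzyme wells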
Target sequence (Q9P0U3 419-644 limits assumed): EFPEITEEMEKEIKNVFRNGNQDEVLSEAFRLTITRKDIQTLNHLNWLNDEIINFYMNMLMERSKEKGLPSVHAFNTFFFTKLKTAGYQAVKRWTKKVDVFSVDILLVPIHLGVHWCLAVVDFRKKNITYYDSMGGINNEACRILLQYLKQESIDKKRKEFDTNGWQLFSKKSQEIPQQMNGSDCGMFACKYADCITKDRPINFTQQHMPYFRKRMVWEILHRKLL
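Compound: 10 µM single point, 0.5% DMSO; Test system: hSENP1 catalytic domain, recombinant; Timing: 50 min reaction at room temperature; Technique: FRET, CFP and YFP emission; Control set: no-enzyme wells low, DMSO-plus-enzyme wells high control.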
SENP7 inh: SENP7 protease inhibition. recombinant SENP7, Z-RLRGG-aminoluciferin luminescence, 40 min. inhibition, % at 5 µM. actives 1.5% (n = 330,000). AID 434973;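 active = inhibition above about 50% at the single test dose, limit read from the data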;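 also: plate controls were DMSO with enzyme for no effect and no enzyme buffer wells for full effect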
Target sequence (Q9BQF6 706-1050 limits assumed): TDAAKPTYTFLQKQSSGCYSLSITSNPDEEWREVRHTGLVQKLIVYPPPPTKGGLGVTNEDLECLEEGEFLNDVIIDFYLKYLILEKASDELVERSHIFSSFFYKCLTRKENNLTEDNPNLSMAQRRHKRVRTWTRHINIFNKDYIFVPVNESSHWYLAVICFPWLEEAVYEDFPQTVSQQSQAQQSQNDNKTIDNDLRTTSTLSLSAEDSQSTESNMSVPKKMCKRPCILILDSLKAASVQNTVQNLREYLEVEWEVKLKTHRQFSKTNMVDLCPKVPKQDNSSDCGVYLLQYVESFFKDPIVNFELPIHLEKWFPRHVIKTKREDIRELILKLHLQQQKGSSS
SENP8 block-2: blocks the human protease SENP8; Q96LD8; purified SENP8, Z-RLRGG-aminoluciferin cleavage, luminescence; inhibition, % at 10 µM; actives 1.2% (n = 330,000); in the data active = inhibition above about 50%
SENP8 confirm: confirmation of human SENP8 protease inhibitors; shares compounds with SENP7 inh; Recombinant SENP8, Z-RLRGG-aminoluciferin luminescence, 60 min; inhibition, % at 12.5 µM; actives 40% (n = 6,200); AID 488912;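 active = mean inhibition across replicates above about 50%, limit read from the data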
SENP6 confirm: human SENP6 inhibition, confirmed | shares compounds with SENP7 inh | inhibition, % at 12.5 µM | actives 58% (n = 6,200) | AID 488915 | recombinant SENP6, Z-RLRGG-aminoluciferin luminescence
SENP7 conf: human SENP7 inhibition, confirmed; shares compounds with SENP7 inh; inhibition, % at 12.5 µM; actives 69% (n = 6,200); recombinant SENP7, Z-RLRGG-aminoluciferin luminescence, 40 min
Casp3 select: selectivity test for SENP inhibitors: human caspase-3 inhibition. shares compounds with SENP7 inh. purified caspase-3, Z-DEVD-aminoluciferin luminescence, 60 min. inhibition, % at 12.5 µM. actives 60% (n = 6,200);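 active = mean inhibition above about 50%, limit read from the data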;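 also: plate controls were enzyme with DMSO for no effect and wells without caspase-3 for full effect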
SENP luc ctr: counter-screen for SENP inhibitors: luminescence interference; AID 488919; shares compounds with SENP7 inh; inhibition, % at 12.5 µM; actives 39% (n = 6,200); Pre-incubated SENP8/Z-RLRGG-aminoluciferin, luciferase luminescence interference;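 active = mean inhibition above about 50% when retested at one dose, limit read from the data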;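 also: plate controls were DMSO wells with completed reaction for no effect and substrate without enzyme for full effect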
* = called active by the depositor; i = inactive; . = no result shown. Sampled rows, rich in hits. Any-hit rate of the full collection: about 2.5%.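 The calls were made as follows, unless noted: active = mean inhibition above about 50% in the one-dose retest (limit read from the data); inactive = the rest.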

SMILES | SENP8 block-1 | SENP6 inh | SENP1 inh | SENP7 inh | SENP8 block-2 | SENP8 confirm | SENP6 confirm | SENP7 conf | Casp3 select | SENP luc ctr
CC(=O)Nc1cccc(OCC(=O)Nc2ccccc2)c1 | 15 | 36 | 2 | 18 | -15 | . | . | . | . | .
O=C(CSc1nnc(COc2ccccc2)o1)Nc1ccc(F)cc1 | 1 | -17 | -1 | 9 | 6 | . | . | . | . | .
O=C(Cn1nnc(-c2ccccc2)n1)Nc1ccc2c(c1)OCO2 | 17 | -1 | 2 | 5 | -2 | . | . | . | . | .
CC1=NN(c2ccccc2)C(=O)/C1=C/c1cccc(C)c1 | 70* | 23 | 3 | 52* | -1 | 2 | 16 | -1 | -2 | -4
CCN(CCO)C(=O)c1ccc2nc(Cc3cccc(Cl)c3)oc2c1 | 18 | 4 | 1 | 13 | -18 | . | . | . | . | .
CN=C1S/C(=C\c2ccc(N3CCOCC3)cc2C)C(=O)N1C | -56 | 6 | -34 | 6 | -1 | . | . | . | . | .
N#C/C(=C\c1cccs1)c1nc2ccccc2[nH]1 | -50 | . | -39 | . | . | . | . | . | . | .
O=C(CCNS(=O)(=O)c1ccc(Br)cc1)NCCCSc1ccccc1 | 6 | 13 | 2 | 7 | 0 | . | . | . | . | .
COc1cccc(-c2nc(-c3ccncc3)no2)c1 | 1 | 78* | 1 | 80* | 70* | 73* | 78* | 94* | 86* | 61*
CC(=O)c1sc(NC(=O)c2cc(=O)c3ccccc3o2)nc1C | 15 | 82* | 4 | 64* | 67* | 79* | 82* | 96* | 90* | 48
COc1cccc2oc3cc(C#CC4(O)CCCCC4)ccc3c(=O)c12 | -355 | 81* | -4 | 84* | 84* | 89* | 89* | 97* | 72* | 55*
O=C(NC(=S)Nc1ccc2c(c1)OCCO2)c1ccccc1 | 12 | 76* | 0 | 25 | 49 | 59* | 61* | 88* | 54* | 59*
COc1cccc(/C=N/NC(=O)c2cccs2)c1 | 1 | 55* | -2 | 62* | 34 | 54* | 50* | 84* | 71* | 64*
Cc1cccc(/C=C/c2nc3ccccc3c(=O)[nH]2)c1 | -79 | 87* | 0 | 97* | 75* | 38 | 68* | 39 | 79* | 4
Cc1ccc2c(c1)COc1c3ccc(C(=O)NCC4CC4)cc3nn1-2 | -327 | 0 | -3 | -2 | 0 | . | . | . | . | .
COc1cc(C(=O)Nc2sc3c(c2C#N)CCN(C(C)=O)C3)cc(OC)c1OC | -388 | 18 | -35 | 11 | 11 | . | . | . | . | .
CC(NCc1ccc2c(c1)OCO2)C(=O)NC1CCCc2ccccc21 (stereo not given) | -140 | -14 | 3 | 0 | -1 | . | . | . | . | .
Cc1ccc(/C=N/Nc2nnc(Cl)c3ccccc23)cc1 | -10 | 93* | 2 | 95* | 86* | 44 | 49 | 42 | 37 | 17
CCOc1cc(/C=C2\SC(=S)N(N3CCOCC3)C2=O)ccc1O | 22 | -3 | 21 | 2 | -3 | . | . | . | . | .
O=C(Nc1ccc(Cl)cc1)C1CCC(=O)N1Cc1ccccc1Cl (stereo not given) | 12 | -22 | 2 | -2 | -4 | . | . | . | . | .
c1ccc(-n2nc3c(ccc4cnnc43)[nH]2)cc1 | -479 | 89* | 2 | 87* | 74* | 50* | 83* | 97* | 71* | 30
Nc1ccccc1C(=O)NNC(=O)C(=O)/C=C(\O)c1ccccc1 | -172 | -7 | 1 | 2 | -2 | . | . | . | . | .
COc1ccc(S(=O)(=O)N2CCCCCC2)cc1C(=O)N1CCN(c2ccccc2O)CC1 | 27 | 3 | 1 | 4 | 7 | . | . | . | . | .
O=C(O)Cn1nnc(-c2ccc(OCc3ccccc3Cl)cc2)n1 | . | 17 | . | 3 | 0 | . | . | . | . | .
C=CCn1c(SCC(=O)Nc2cccc(S(N)(=O)=O)c2)nnc1C1CCCCC1 | 4 | 4 | 1 | 2 | -9 | . | . | . | . | .
SMILES | SENP8 block-1 | SENP6 inh | SENP1 inh | SENP7 inh | SENP8 block-2 | SENP8 confirm | SENP6 confirm | SENP7 conf | Casp3 select | SENP luc ctr
Cc1cccc(C(=O)N/N=C/c2ccc3c(c2)OCO3)n1 | -32 | -10 | 2 | 3 | 4 | . | . | . | . | .
Cn1c(=O)c2c(SCC(=O)N3CCCCC3)nc(-c3ccccc3F)nc2n(C)c1=O | 9 | -4 | 3 | -4 | -11 | . | . | . | . | .
CCCCc1ccc(NC(=O)Nc2cccnc2)cc1 | 12 | 74* | -1 | 58* | 51* | 63* | 67* | 84* | 39 | 41
CC(=O)Nc1ccc2nc(NC(=O)c3ccco3)sc2c1 | -373 | 68* | 2 | 66* | 34 | 57* | 54* | 86* | 84* | 22
Fc1ccc(-n2nnc(-c3cnc4ccccc4c3)n2)cc1 | 12 | 93* | -2 | 96* | 80* | 65* | 67* | 26 | 61* | 33
CCCCOC(=O)Nc1ccc2c(C)cc(=O)oc2c1 | -294 | -34 | 3 | 62* | 35 | 3 | 3 | 50* | 48 | 15
COCCn1c(=NC(=O)CSCC(=O)N2CCOCC2)sc2cc(C)ccc21 | -22 | 8 | -3 | -10 | -3 | . | . | . | . | .
N=C1/C(=C/c2ccc(-c3cccc(C(=O)O)c3)o2)C(=O)N=C2SC=C(c3ccccc3)N12 | -30 | 65* | -23 | 11 | 46 | 26 | -1 | -8 | 3 | 4
Cc1ccc(NC2CNC(=O)NC2=O)cc1C (stereo not given) | 7 | . | 6 | . | . | . | . | . | . | .
CCOC(=O)C1(C)C(C(=O)OC)=C(c2ccc(OC)cc2)c2ccccc2N1C(=O)OC (stereo not given) | -7 | . | -1 | 2 | . | . | . | . | . | .
COc1cccc(CNC(=O)Cc2ccc(OC)c(S(=O)(=O)N3CCOCC3)c2)c1 | 3 | -1 | 5 | -5 | -2 | . | . | . | . | .
O=C(OCC(=O)N1CCc2ccccc2C1)c1ccc(O)cc1 | 12 | -13 | 3 | -6 | -20 | . | . | . | . | .
Cc1ccc(Cl)cc1NC(=O)C1CCCN1S(=O)(=O)c1ccc(-c2ccc(=O)[nH]n2)s1 (stereo not given) | -17 | 14 | -1 | 8 | 1 | . | . | . | . | .
S=C(Nc1ccc2nsnc2c1)N1CCCC1 | -52 | 83* | -23 | 54* | 57* | 6 | 28 | 24 | 70* | 67*
CCOc1cc2c(C#N)c(N3CCCCC3)nc(N)c2c(N)n1 | -327 | 69* | -49 | 29 | 65* | 14 | 42 | 26 | 1 | 2
Fc1ccc(-n2nnc(-c3cccnc3)n2)cc1 | 15 | 22 | -1 | 21 | -6 | . | . | . | . | .
